Laboratory results taken from ChEMBL document CHEMBL1152300, “Ligand specificity of constitutive androstane receptor as probed by induced-fit docking and mutagenesis” (J Med Chem, 2008).

How the values were obtained:
[1] = molecular target: T1, Nuclear receptor subfamily 1 group I member 3 (Mus musculus, UniProt O35627); experiment: Increase in nuclear co-repressor receptor binding to wild type mouse CAR expressed in HEK293 cells at 10 uM by yeast two-hybrid assay; conditions: hek293, 10 µM
T1 sequence (O35627 whole entry): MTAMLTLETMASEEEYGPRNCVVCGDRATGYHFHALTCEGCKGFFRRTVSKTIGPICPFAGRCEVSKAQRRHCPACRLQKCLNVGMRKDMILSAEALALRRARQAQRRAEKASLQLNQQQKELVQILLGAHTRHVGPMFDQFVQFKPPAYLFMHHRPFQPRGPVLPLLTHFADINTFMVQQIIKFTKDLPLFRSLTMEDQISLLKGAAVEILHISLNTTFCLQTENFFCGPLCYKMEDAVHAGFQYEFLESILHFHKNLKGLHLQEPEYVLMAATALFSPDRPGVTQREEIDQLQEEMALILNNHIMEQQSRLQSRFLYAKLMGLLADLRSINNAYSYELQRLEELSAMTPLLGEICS

[2] = molecular target: T2, Nuclear receptor subfamily 1 group I member 3 (Mus musculus, UniProt O35627, Y336A); conditions: HEK293, mouse, read-out: Activity
T2 sequence (O35627 whole entry Y336A): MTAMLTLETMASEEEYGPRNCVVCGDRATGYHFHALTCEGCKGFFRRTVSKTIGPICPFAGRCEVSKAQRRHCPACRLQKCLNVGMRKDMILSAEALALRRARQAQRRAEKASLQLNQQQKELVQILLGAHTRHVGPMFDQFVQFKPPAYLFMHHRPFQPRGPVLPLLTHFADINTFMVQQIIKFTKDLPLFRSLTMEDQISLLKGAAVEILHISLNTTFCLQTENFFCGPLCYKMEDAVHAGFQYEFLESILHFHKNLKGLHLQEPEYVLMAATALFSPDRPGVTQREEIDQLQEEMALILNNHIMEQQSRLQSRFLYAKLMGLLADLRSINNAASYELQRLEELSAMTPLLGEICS

[3] = molecular target: T3, mouse CAR (NR1I3), wild type (Mus musculus, UniProt O35627); experiment: Decrease in wild type mouse CAR activation expressed in HEK293 cells at 10 uM by mammalian one-hybrid transactivation assay; type: cell-based; conditions: HEK293 cells expressing wild type mouse CAR, read-out: Activity
T3 sequence (O35627 whole entry): T1 sequence (O35627 whole entry)
Summary of the method: (§1)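 GAL4 DBD fused to mouse CAR LBD (residues 118-358), wild type or point mutant, cotransfected with UASx4-tk-luc reporter and pCMVβ into HEK293 cells. Cells cultured with DMSO (0.1% v/v) or compound (final 1, 2 or 10 µM). Lysed 24 h post-transfection. Luciferase normalized to β-galactosidase, expressed relative to empty GAL4 vector (=1.0). Mean ± SD, three independent experiments.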

[4] = molecular target: T4, Nuclear receptor subfamily 1 group I member 3 (Mus musculus, UniProt O35627, L212A); experiment: Decrease in mouse CAR L212A mutant activation expressed in HEK293 cells at 10 uM by mammalian one-hybrid assay; type: cell-based; conditions: read-out: Activity; summary of the method: as §1
T4 sequence (O35627 whole entry L212A): as the sequence (O35627 whole entry Y336A) above, with L212A, A336Y counted along it

[5] = molecular target: T5, Nuclear receptor subfamily 1 group I member 3 (Mus musculus, UniProt O35627, F171L); experiment: Enhancement of nuclear co-repressor receptor binding to mouse CAR F171L mutant […] at 2 uM by yeast two-hybrid assay; type: cell-based
T5 sequence (O35627 whole entry F171L, the tested form may be a part): as the sequence (O35627 whole entry Y336A) above, with F171L, A336Y counted along it
Summary of the method: (§2)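 Yeast two-hybrid: yeast expressing wild-type or mutant mouse CAR LBD plus SRC-1 or NCoR, selected on SD medium lacking Leu and Trp. Pooled colonies treated with DMSO or test chemical for 3.5 h. β-Galactosidase normalized to cell density. SRC-1 reference: wild-type + DMSO = 100. NCoR reference: 10 µM androstenol = 100. Mean ± SD, two independent determinations, each in triplicate.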

[6] = molecular target: Nuclear receptor subfamily 1 group I member 3 (Mus musculus, UniProt O35627, T350M); experiment: Decrease in nuclear co-repressor receptor binding to mouse CAR T350M mutant […] at 2 uM by yeast two-hybrid assay; type: cell-based; conditions: read-out: Activity; summary of the method: as §2
Sequence of Nuclear receptor subfamily 1 group I member 3 (Mus musculus, UniProt O35627, T350M) (O35627 whole entry T350M): as the sequence (O35627 whole entry Y336A) above, with A336Y, T350M counted along it

[7] = molecular target: T6, Nuclear receptor subfamily 1 group I member 3 (Mus musculus, UniProt O35627, F171A); experiment: Effect on steroid receptor co-activator 1 binding to mouse CAR F171A mutant […] at 2 uM by yeast two-hybrid assay; type: cell-based; conditions: read-out: Activity; summary of the method: as §2
T6 sequence (O35627 whole entry F171A): as the sequence (O35627 whole entry Y336A) above, with F171A, A336Y counted along it

[8] = molecular target: T6, Nuclear receptor subfamily 1 group I member 3; experiment: Effect on nuclear co-repressor receptor binding to mouse CAR F171A mutant […] at 2 uM by yeast two-hybrid assay; type: cell-based; conditions: read-out: Activity; summary of the method: as §2
[9] = molecular target: T4, Nuclear receptor subfamily 1 group I member 3; experiment: Activation of mouse CAR L212A mutant expressed in HEK293 cells at 2 uM by mammalian one-hybrid assay; type: cell-based; conditions: hek293, 2 µM
Summary of the method: (§3)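 GAL4-DBD fused to mouse CAR LBD (residues 118-358), wild-type or point mutant, cotransfected with UASx4-tk-luc reporter and pCMVβ into HEK293 cells. Cells were exposed to final 1 µM, 2 µM or 10 µM test chemical, or 0.1% v/v DMSO, for 24 h after transfection. Luciferase was normalized to β-galactosidase and set against empty GAL4 vector (=1.0). Mean ± standard deviation, three independent experiments.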

[10] = molecular target: T7, Nuclear receptor subfamily 1 group I member 3 (Mus musculus, UniProt O35627, H213A); experiment: Effect on steroid receptor co-activator 1 binding to mouse CAR H213A mutant […] at 1 uM by yeast two-hybrid assay; type: cell-based; conditions: read-out: Activity
T7 sequence (O35627 whole entry H213A, the tested form may be a part): as the sequence (O35627 whole entry Y336A) above, with H213A, A336Y counted along it
Summary of the method: (§4)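 Yeast expressing wild-type or mutant mouse CAR LBD plus SRC-1, selected on SD plates lacking leucine and tryptophan. Pooled colonies treated with DMSO or compound for 3.5 h. β-Galactosidase activity normalized to cell density. Reference is wild-type CAR + SRC-1 with DMSO (=100). Mean ± SD of two independent determinations, each in triplicate.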

[11] = molecular target: T8, Nuclear receptor subfamily 1 group I member 3 (Mus musculus, UniProt O35627, L353A); experiment: Decrease in mouse CAR L353A mutant activation expressed in HEK293 cells at 1 uM by mammalian one-hybrid assay; type: cell-based; conditions: read-out: Activity; summary of the method: as §1
T8 sequence (O35627 whole entry L353A): as the sequence (O35627 whole entry Y336A) above, with A336Y, L353A counted along it

[12] = molecular target: Nuclear receptor subfamily 1 group I member 3 (Mus musculus, UniProt O35627, S251L); experiment: Effect on nuclear co-repressor receptor binding to mouse CAR S251L mutant […] at 1 uM by yeast two-hybrid assay; type: cell-based; conditions: read-out: Activity
Sequence of Nuclear receptor subfamily 1 group I member 3 (Mus musculus, UniProt O35627, S251L) (O35627 whole entry S251L): as the sequence (O35627 whole entry Y336A) above, with S251L, A336Y counted along it
Summary of the method: as §4, with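 “NCoR,” for “SRC-1,”, “10 µM androstenol” for “wild-type CAR + SRC-1 with DMSO”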

[13] = molecular target: Nuclear receptor subfamily 1 group I member 3 (Mus musculus, UniProt O35627, I252L); experiment: Activation of mouse CAR I252L mutant expressed in HEK293 cells at 1 uM by mammalian one-hybrid assay; type: cell-based; conditions: hek293, 1 µM; summary of the method: as §1
Sequence of Nuclear receptor subfamily 1 group I member 3 (Mus musculus, UniProt O35627, I252L) (O35627 whole entry I252L): as the sequence (O35627 whole entry Y336A) above, with I252L, A336Y counted along it

[14] = molecular target: T2, Nuclear receptor subfamily 1 group I member 3; experiment: Effect on nuclear co-repressor receptor binding to mouse CAR Y336A mutant […] at 1 uM by yeast two-hybrid assay; type: cell-based; conditions: read-out: Activity
Summary of the method: as §4, with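 “NCoR,” for “SRC-1,”, “10 µM androstenol” for “wild-type CAR + SRC-1 with DMSO”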

[15] = molecular target: Nuclear receptor subfamily 1 group I member 3 (Mus musculus, UniProt O35627, T350A); experiment: Decrease in mouse CAR T350A mutant activation expressed in HEK293 cells at 1 uM by mammalian one-hybrid assay; type: cell-based; conditions: read-out: Activity; summary of the method: as §1
Sequence of Nuclear receptor subfamily 1 group I member 3 (Mus musculus, UniProt O35627, T350A) (O35627 whole entry T350A): as the sequence (O35627 whole entry Y336A) above, with A336Y, T350A counted along it

[16] = molecular target: T5, Nuclear receptor subfamily 1 group I member 3; experiment: Enhancement of nuclear co-repressor receptor binding to mouse CAR F171L mutant […] at 10 uM by yeast two-hybrid assay; type: cell-based; summary of the method: as §2
[17] = molecular target: T7, Nuclear receptor subfamily 1 group I member 3; experiment: Enhancement of nuclear co-repressor receptor binding to mouse CAR H213A mutant […] at 10 uM by yeast two-hybrid assay; type: cell-based; summary of the method: as §2
[18] = molecular target: T8, Nuclear receptor subfamily 1 group I member 3; experiment: Enhancement of nuclear co-repressor receptor binding to mouse CAR L353A mutant […] at 10 uM by yeast two-hybrid assay; type: cell-based; summary of the method: as §2
[19] = molecular target: T5, Nuclear receptor subfamily 1 group I member 3; experiment: Activation of mouse CAR F171L mutant expressed in HEK293 cells at 10 uM by mammalian one-hybrid assay; type: cell-based; conditions: read-out: Activity; summary of the method: as §3

SMILES: C[C@]12CC[C@@H](O)C[C@@H]1CC[C@@H]1[C@@H]2CC[C@]2(C)C=CC[C@@H]12 [ANDROSTENOL]
- FC [1]: 49
- inhibition at 10 µM [2]: < 50%
- inhibition at 10 µM [3]: > 60%
- inhibition at 10 µM [4]: 50%

SMILES: Clc1ccccc1C(c1ccccc1)(c1ccccc1)n1ccnc1 [CLOTRIMAZOLE]
- Activity [5]: > 150%
- inhibition at 2 µM [6]: ≥ 50%
- activity at 2 µM [7]: < 50%
- activity at 2 µM [8]: < 50%
- Activity [9]: < 50%

SMILES: Clc1cnc(Oc2ccc(Oc3ncc(Cl)cc3Cl)cc2)c(Cl)c1
- activity at 1 µM [10]: < 50%
- inhibition at 1 µM [11]: 50%
- activity at 1 µM [12]: < 50%
- Activity [13]: < 50%
- activity at 1 µM [14]: < 50%
- inhibition at 1 µM [15]: < 50%

SMILES: COc1ccc(C(=O)CCCc2ccccc2)cc1
- Activity [16]: >= 50%
- Activity [17]: >= 50%
- Activity [18]: >= 50%
- activity at 10 µM [19]: < 50%
